Activity calls are given as the source filed them. The calls are words filed in the database; no cut-off is given here.
How the values were obtained:
Plasmodium falciparum [1] = assay: (§1) Antimalarial activity against chloroquine-susceptible Plasmodium falciparum D10; format: functional, organism-based
Outline: (§2)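 Asexual P. falciparum cultured in human O+ erythrocytes at 37°C under 5% CO2/3% O2 and sorbitol-synchronised. Ring stages were set at 1% parasitemia and 5% hematocrit in low-hypoxanthine medium, in triplicate. […] Uninfected-RBC counts were subtracted and IC50/IC90 taken by linear regression with 95% CI.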

Plasmodium falciparum [2] = assay: Increase in intracellular reactive oxygen species in Plasmodium falciparum at 50 uM; format: functional, organism-based
Outline: (§3)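 Parasitized cells preloaded with 50 μM DCFH-DA, 37°C, 30 min, washed, then exposed to drug for 4 h, alone or with mannitol (50 μM) or ascorbic acid plus reduced glutathione (1 mM each). Flow cytometry at ex 485/em 535 nm; ROS taken as mean fluorescence intensity. SD from three experiments.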

Plasmodium falciparum [3] = assay: Growth arrest of Plasmodium falciparum at 50 uM; format: functional, organism-based
Outline: (§4)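 Maturation assay: synchronized ring-stage parasites in 24-well plates with 50 μM drug and increasing mannitol concentrations. When control schizonts matured, schizonts per 5,000 red cells counted in each well.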

Plasmodium falciparum [4] = assay: Restoration of nuclear GCN5 activity in Plasmodium falciparum at 50 uM in presence of 400 units/ml superoxide dismutase
Plasmodium falciparum [5] = assay: Increase of Plasmodium falciparum 3D7 mitochondrial DNA damage by real-time PCR analysis; format: functional
Outline: (§5)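 3D7 early trophozoites at 5% parasitemia and 5% hematocrit exposed to drug or DMSO for 6 h at 37°C. Genomic DNA by proteinase K/phenol-chloroform, quantified by dot blot; SYBR green real-time PCR on 1 ng DNA. Lesions derived from CT shift relative to control, control amplification efficiency set at 1.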

Plasmodium falciparum [6] = assay: Decreased reactive oxygen species in Plasmodium falciparum with 1 mM ascorbic acid and 1 mM reduced glutathione; format: functional, organism-based; outline: as §3
Plasmodium falciparum [7] = assay: Growth inhibition of chloroquine-susceptible Plasmodium falciparum 3D7 at 5 uM; format: functional, organism-based
Outline: (§6)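 Strain 3D7, sorbitol-synchronized rings, seeded at 0.5% parasitemia, 5% hematocrit in O+ erythrocytes, RPMI/Albumax medium, 37°C, 5% CO2/3% O2. Continuous exposure to 5 or 20 μM (or none); parasitemia counted daily for 4 days on Giemsa smears, three replicates per point.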

Plasmodium falciparum [8] = assay: Growth restoration of Plasmodium falciparum at 50 uM with 400 uM mannitol; format: functional, organism-based; outline: as §4
Plasmodium falciparum [9] = assay: Inhibition of nuclear GCN5 in Plasmodium falciparum after 8 hrs by liquid HAT assay at 25 to 100 uM
Plasmodium falciparum [10] = assay: Decreased reactive oxygen species in Plasmodium falciparum with 50 uM mannitol; format: functional, organism-based; outline: as §3
Plasmodium falciparum [11] = assay: Antimalarial activity against chloroquine-resistant Plasmodium falciparum 7G8; format: functional, organism-based; outline: as §2
Plasmodium falciparum [12] = assay: Growth restoration of Plasmodium falciparum at 50 uM with 300 uM mannitol; format: functional, organism-based; outline: as §4
Plasmodium falciparum [13] = assay: Increased intracellular reactive oxygen species in Plasmodium falciparum at 1 uM; format: functional, organism-based; outline: as §3
Plasmodium falciparum [14] = assay: Restoration of nuclear GCN5 activity in Plasmodium falciparum at 50 uM in presence of 300 uM mannitol
Plasmodium falciparum [15] = assay: Increase of Plasmodium falciparum 3D7 nuclear DNA damage by real-time PCR analysis; format: functional; outline: as §5
Plasmodium falciparum [16] = assay: Inhibition of GCN5 in Plasmodium falciparum assessed as hyperacetylation of H3-K9 and H3-K14 at 20 uM after 12 hrs; conditions: 3D7, in the assay text read “hypoacetylation” for “hyperacetylation”
Outline: (§7)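 Unsynchronized 3D7 cultures exposed to 20 μM drug for 4 or 12 h (aliquots treated from 0 or 8 h, all harvested at 12 h), with or without 300 μM mannitol. Histones acid-extracted, equal amounts run on SDS-PAGE and immunoblotted with acetylation site-specific antibodies; anti-H4 as loading control.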

Plasmodium falciparum [17] = assay: as §1; format: functional, organism-based; outline: as §2; remark: listed apart in the source
Plasmodium falciparum [18] = assay: Restoration of nuclear GCN5 activity in Plasmodium falciparum at 50 uM in presence of 5000 units/ml catalase
Plasmodium falciparum [19] = assay: Growth inhibition of chloroquine-resistant Plasmodium falciparum 7G8 at 20 uM; format: functional, organism-based
Outline: (§8)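 Sorbitol-synchronised ring-stage parasites were seeded at 0.5% parasitemia and 5% hematocrit in 24-well plates. […] Parasitemia was counted daily for 4 days on Giemsa-stained smears, as means of three replicate samples.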

Plasmodium falciparum [20] = assay: Growth inhibition of chloroquine-resistant Plasmodium falciparum 7G8 at 5 uM; format: functional, organism-based; outline: as §8
Plasmodium falciparum [21] = assay: Pro-oxidant activity in Plasmodium falciparum as increased ROS; format: functional, organism-based; outline: as §3
Plasmodium falciparum [22] = assay: Increased DNA damage in Plasmodium falciparum after 12 hrs in TUNEL assay; format: functional, organism-based
Outline: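 Ring-stage parasites exposed to 20 or 50 μM for 12 h, with or without 400 μM mannitol. Percoll-purified, fixed on poly-L-lysine slides, TUNEL with fluorescein-dUTP, propidium iodide counterstain. 300 cells scored per treatment for percent labeled; triplicate samples.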

Plasmodium falciparum [23] = assay: Antimalarial activity against chloroquine-resistant Plasmodium falciparum Dd2; format: functional, organism-based; outline: as §2
Plasmodium falciparum [24] = assay: Activity of GCN5 in Plasmodium falciparum assessed as increase in acetylation of H3-K9 and H3-K14 at 20 uM in presence of mannitol; outline: as §7
Plasmodium falciparum [25] = assay: Inhibition of Plasmodium falciparum 3D7 recombinant GCN5 by HAT assay at 100 uM
Outline: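 Recombinant PfGCN5 HAT domain (30 ng) with 1 μg bovine core histones preincubated ± drug in HAT buffer, 30°C, 10 min, then 0.1 μCi [3H]acetyl-CoA for 10 min. Half spotted on P-81 filters, washed at pH 9.2, scintillation counted; half resolved by SDS-PAGE/fluorography. DMSO solvent control; triplicates.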

Plasmodium falciparum [26] = assay: Growth inhibition of chloroquine-susceptible Plasmodium falciparum 3D7 at 20 uM; format: functional, organism-based; outline: as §6

In the case of COc1cc(/C=C/C(=O)CC(=O)/C=C/c2ccc(O)c(OC)c2)ccc1O [CURCUMIN], the IC50 (Plasmodium falciparum [1]) is reported as 22.9 µM, the IC90 (Plasmodium falciparum [1]) is reported as 41.3 µM and the Activity (Plasmodium falciparum [2]) is reported as “Active”. For the same compound, the Activity (Plasmodium falciparum [3]) was “Active”, the Activity (Plasmodium falciparum [4]) was “Active” and the Activity (Plasmodium falciparum [5]) was “Active”. The Activity (Plasmodium falciparum [6]) was “Active”, the Activity (Plasmodium falciparum [7]) was “Active” and the Activity (Plasmodium falciparum [8]) was “Active”. For the same compound, the Activity (Plasmodium falciparum [9]) was “Active”, the Activity (Plasmodium falciparum [10]) was “Active” and the IC50 (Plasmodium falciparum [11]) was 29.6 µM. The IC90 (Plasmodium falciparum [11]) was 53.3 µM, the Activity (Plasmodium falciparum [12]) was “Active” and the Activity (Plasmodium falciparum [13]) was “Active”. For the same compound, the Activity (Plasmodium falciparum [14]) was “Active”, the Activity (Plasmodium falciparum [15]) was “Active” and the Activity (Plasmodium falciparum [16]) was “Active”. The IC50 (Plasmodium falciparum [17]) was 22.9 µM, the IC90 (Plasmodium falciparum [17]) was 41.3 µM and the Activity (Plasmodium falciparum [18]) was “Active”. For the same compound, the Activity (Plasmodium falciparum [19]) was “Active”, the Activity (Plasmodium falciparum [20]) was “Active” and the Activity (Plasmodium falciparum [21]) was “Dose-dependent effect”. For the same compound, the Activity (Plasmodium falciparum [22]) was “Active”, the IC50 (Plasmodium falciparum [23]) was 27.4 µM and the IC90 (Plasmodium falciparum [23]) was 49.4 µM. For the same compound, the Activity (Plasmodium falciparum [24]) was “Active”, the inhibition (Plasmodium falciparum [25]) was 95% and the Activity (Plasmodium falciparum [26]) was “Active”.

From ChEMBL document CHEMBL1142205 (Antimicrob Agents Chemother, 2007)
